Data on 13 compounds can be found in ChEMBL document CHEMBL1139768, “The discovery of potent, selective, and orally bioavailable hNK1 antagonists derived from pyrrolidine” (Bioorg Med Chem Lett, 2007).

Data set [1] has as its target T1, Substance-P receptor (Homo sapiens, UniProt P25103). Briefly: Displacement of [125I]-SP from human NK1 receptor expressed in CHO cells.
Data set [2] has as its system Gerbillinae. Briefly: Inhibition of GR-73632-induced foot tapping in gerbils at 3 mg/kg, iv after 24 hrs. The class given is functional. The note with it: for inhibition in vivo at 3 mg/kg: Gerbillinae, iv, 24 h.
In data set [3] the test system is Gerbillinae. Put plainly: Inhibition of GR-73632-induced foot tapping in iv dosed gerbils. The class given is functional. The settings on record: for ED50: Gerbillinae, iv, read-out: ID50 (the source's name).
Data set [4] relates to Gerbillinae. Put plainly: Inhibition of GR-73632-induced foot tapping in iv dosed gerbils after 24 hrs. The note with it: for ED50: Gerbillinae, iv, 24 h, read-out: ID50 (the source's name). It counts as functional.
The test system of data set [5] is Gerbillinae. Put plainly: Inhibition of GR-73632-induced foot tapping in gerbils at 6 mg/kg, iv after 24 hrs. It counts as functional.
The test system of data set [6] is Gerbillinae. Briefly: Inhibition of GR-73632-induced foot tapping in gerbils at 1 mg/kg, iv. The class given is functional.
Data set [7] deals with T1, Substance-P receptor. Briefly: Displacement of [125I]-SP from human NK1 receptor expressed in CHO cells at 100 nM. (In a radioligand displacement assay an active substance lowers the binding of a labelled ligand.)
Data set [8] relates to Gerbillinae. Briefly: Inhibition of GR-73632-induced foot tapping in gerbils at 3 mg/kg, iv. It counts as functional.
The subject of a further data set is Rhesus monkey. Put plainly: Receptor occupancy at NK1 receptor in iv dosed rhesus monkey brain after 4 hrs. The class given is functional, Macaca mulatta. The method, boiled down:
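Rhesus macaques received a 4-h iv infusion. Brain NK1 receptor occupancy was measured by PET and related to plasma steady-state concentration to estimate 50% and 90% occupancy levels.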

A short description of data set [9]: Plasma clearance in dog. The class given is ADME, organism-based, Canis lupus familiaris.
A further data set has as its target T2, Neuromedin-K receptor (Homo sapiens, UniProt P29371).
T2 sequence (P29371 whole entry): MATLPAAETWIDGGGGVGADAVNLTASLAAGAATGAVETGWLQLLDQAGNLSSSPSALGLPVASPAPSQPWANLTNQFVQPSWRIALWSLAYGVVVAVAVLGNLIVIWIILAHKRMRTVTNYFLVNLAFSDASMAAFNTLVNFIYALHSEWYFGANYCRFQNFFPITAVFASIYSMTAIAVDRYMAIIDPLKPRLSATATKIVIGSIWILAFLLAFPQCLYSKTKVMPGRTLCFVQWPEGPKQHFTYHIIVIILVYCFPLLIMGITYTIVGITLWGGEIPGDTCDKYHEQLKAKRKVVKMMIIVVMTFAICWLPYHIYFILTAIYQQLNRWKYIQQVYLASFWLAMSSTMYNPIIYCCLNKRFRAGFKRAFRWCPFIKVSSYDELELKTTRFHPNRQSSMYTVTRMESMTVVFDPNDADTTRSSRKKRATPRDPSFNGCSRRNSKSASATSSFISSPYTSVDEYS
Briefly: Binding affinity to NK3 receptor.

Data set [10] in a line: Oral bioavailability in dog. The class given is ADME, organism-based, Canis lupus familiaris. The note with it: in vivo.
Another data set concerns the target T3, Substance-K receptor (Homo sapiens, UniProt P21452).
T3 sequence (P21452 whole entry): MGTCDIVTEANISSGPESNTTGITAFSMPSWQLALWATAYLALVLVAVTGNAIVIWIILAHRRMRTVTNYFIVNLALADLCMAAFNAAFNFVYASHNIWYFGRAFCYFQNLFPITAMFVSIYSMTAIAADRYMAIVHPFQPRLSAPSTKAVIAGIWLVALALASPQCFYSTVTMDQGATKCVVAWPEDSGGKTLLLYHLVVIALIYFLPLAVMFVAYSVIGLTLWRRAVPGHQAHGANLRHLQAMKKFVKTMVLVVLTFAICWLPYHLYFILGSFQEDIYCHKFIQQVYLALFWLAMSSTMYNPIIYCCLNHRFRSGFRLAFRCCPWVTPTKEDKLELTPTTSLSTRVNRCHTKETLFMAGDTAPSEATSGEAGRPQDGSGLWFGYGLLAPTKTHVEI
Briefly: Binding affinity to NK2 receptor.

Data set [11] can be described thus: Half life in rat. It counts as ADME, organism-based. The note with it: in vivo.
A short description of data set [12]: Volume of distribution in rat. The class given is ADME, organism-based. The note with it: in vivo.
A short description of data set [13]: Half life in rhesus monkey. It counts as ADME, organism-based, Macaca mulatta. The note with it: in vivo.
Data set [14] can be described thus: Oral bioavailability in rat. It counts as ADME, organism-based. The note with it: in vivo.
Data set [15] deals with Gerbillinae. Put plainly: Inhibition of GR-73632-induced foot tapping in orally dosed gerbils after 4 hrs. The settings on record: po, read-out: ID50 (the source's name).
Data set [16] in a line: Plasma clearance in rhesus monkey. The class given is ADME, organism-based, Macaca mulatta.
The test system of the next data set is Cavia porcellus. Briefly: Inhibition of separation-induced vocalizations in po dosed guinea pig after 4 hrs. It counts as functional. The note with it: read-out: ID50 (the source's name). The method, boiled down:
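Guinea pig pups were dosed orally, and separation-induced vocalizations were measured 4 h later. ID50 is given in mg/kg.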

Data set [17] can be described thus: Half life in dog. The class given is ADME, organism-based, Canis lupus familiaris. The note with it: in vivo.
Data set [18] is described as follows: Oral bioavailability in rhesus monkey. The class given is ADME, organism-based, Macaca mulatta. The settings on record: in vivo.
Data set [19] has as its system Gerbillinae. Put plainly: Inhibition of GR-73632-induced foot tapping in orally dosed gerbils after 1 hr. The settings on record: po, read-out: ID50 (the source's name).
A short description of data set [20]: Volume of distribution in rhesus monkey. It counts as ADME, organism-based, Macaca mulatta. The note with it: in vivo.
Data set [21] in a line: Plasma clearance in rat. The class given is ADME, organism-based.
The nature of data set [22]: Volume of distribution in dog. It counts as ADME, organism-based, Canis lupus familiaris. The settings on record: in vivo.
The subject of data set [23] is Gerbillinae. Put plainly: Inhibition of GR-73632-induced foot tapping in gerbils at 2 mg/kg, iv. It counts as functional.

Each structure is given as a SMILES string.

T1 sequence (P25103 whole entry): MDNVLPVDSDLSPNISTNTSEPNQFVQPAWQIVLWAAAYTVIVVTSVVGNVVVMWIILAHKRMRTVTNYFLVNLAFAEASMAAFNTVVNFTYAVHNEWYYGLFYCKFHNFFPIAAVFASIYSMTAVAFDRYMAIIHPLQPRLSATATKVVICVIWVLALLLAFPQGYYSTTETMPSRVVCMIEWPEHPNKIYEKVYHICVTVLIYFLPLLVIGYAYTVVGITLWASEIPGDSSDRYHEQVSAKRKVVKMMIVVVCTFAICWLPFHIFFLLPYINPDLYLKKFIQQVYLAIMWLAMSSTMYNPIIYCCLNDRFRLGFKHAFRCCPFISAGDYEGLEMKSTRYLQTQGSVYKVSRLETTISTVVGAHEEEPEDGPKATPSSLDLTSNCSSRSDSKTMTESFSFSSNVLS

In turn, `C[C@@H](O[C@@H]1CN(C(=O)[C@@H]2CCC(=O)N2C)C[C@H]1c1ccc(F)cc1)c1cc(C(F)(F)F)cc(C(F)(F)F)c1` showed an IC50 at Substance-P receptor [1] of 0.12 nM. This compound also returned an inhibition in vivo at 3 mg/kg in the data set on Gerbillinae [2] of 100%. The ED50 in the data set with Gerbillinae [3] worked out at 0.6 mg/kg; in the data set on Gerbillinae [4] it was 1.2 mg/kg.

For `CC(C)NC(=O)N1C[C@@H](O[C@H](C)c2cc(C(F)(F)F)cc(C(F)(F)F)c2)[C@H](c2ccc(F)cc2)C1`, the IC50 on Substance-P receptor [1] is 0.06 nM. This compound had an inhibition in vivo at 6 mg/kg with Gerbillinae [5] of 86%. Besides, in the data set on Gerbillinae [4], the ED50 is 0.8 mg/kg. The compound further registered an inhibition in vivo at 1 mg/kg in the data set with Gerbillinae [6] of 64%.

Compound `CC(=O)N1C[C@@H](O[C@@H](C)c2cc(C(F)(F)F)cc(C(F)(F)F)c2)[C@H](c2ccccc2)C1` yielded an inhibition on Substance-P receptor [7] of 18%.

With `C[C@@H](O[C@@H]1CN(C2=CC(=O)C(O)C2)C[C@H]1c1ccc(F)cc1)c1cc(C(F)(F)F)cc(C(F)(F)F)c1` (single isomer, unassigned; diastereomer A), the IC50 on Substance-P receptor [1] was found to be 0.22 nM. Besides, in the data set with Gerbillinae [8], the inhibition in vivo at 3 mg/kg was found to be 100%. This compound also registered an Inhibition in the data set with Gerbillinae [2] (3 mg/kg) of 100%. Moreover, the ID50 with Gerbillinae [3] was found to be 0.5 mg/kg. Moreover, the ED50 with Gerbillinae [4] came to 0.7 mg/kg.

`CC(=O)N1C[C@@H](O[C@H](C)c2cc(C(F)(F)F)cc(C(F)(F)F)c2)[C@H](c2ccccc2)C1` showed an IC50 at Substance-P receptor [1] of 0.09 nM. The inhibition in vivo at 6 mg/kg in the data set with Gerbillinae [5] amounted to 98%. The results for the ED50 with Gerbillinae [3] and in the data set with Gerbillinae [4] were 0.6 mg/kg and 3.2 mg/kg, respectively.

For the compound `C[C@@H](O[C@@H]1CN(C2=CC(=O)C(O)C2)C[C@H]1c1ccc(F)cc1)c1cc(C(F)(F)F)cc(C(F)(F)F)c1` (stereo in doubt), at Substance-P receptor [1], the IC50 was 0.3 nM. Moreover, testing at 3 mg/kg in the data set on Gerbillinae [2] gave an inhibition in vivo of 95%. Also, the ID50 is 1.1 mg/kg in the data set with Gerbillinae [3] and 0.5 mg/kg with Gerbillinae [4].

`CCC(=O)N1C[C@@H](O[C@H](C)c2cc(C(F)(F)F)cc(C(F)(F)F)c2)[C@H](c2ccc(F)cc2)C1` showed an IC50 at Substance-P receptor [1] of 0.09 nM. Also, testing at 6 mg/kg in the data set with Gerbillinae [5] gave an inhibition in vivo of 0%.

In turn, `C[C@@H](O[C@@H]1CN(C2=CC(=O)CC2)C[C@H]1c1ccc(F)cc1)c1cc(C(F)(F)F)cc(C(F)(F)F)c1` came in with an Occ50 with Rhesus monkey of 33 ng/mL. The compound also showed an Occ90 with Rhesus monkey of 300 ng/mL. The clearance was found to be 1 mL/min/kg in [9], 4.5 mL/min/kg in data set [16] and 19.6 mL/min/kg in data set [21]. Moreover, the IC50 on Substance-P receptor [1] is 0.11 nM; at Neuromedin-K receptor it was greater than 3000 nM; at Substance-K receptor, 1730 nM. For the same compound, the bioavailability is 100% in data set [10], 100% in data set [14] and 68% in data set [18]. Also, the half-life in data set [11] was 3.6 h; in data set [13], 5.7 h; in data set [17], 20 h. In addition, the Vd in data set [12] was determined as 6.2 L/kg; in [20] it was 2.3 L/kg; in data set [22], 1.6 L/kg. Besides, the inhibition in vivo at 3 mg/kg in the data set on Gerbillinae [2] stood at 100%. For the same compound, the ED50 turned out to be 0.25 mg/kg in the data set on Gerbillinae [15]; 0.17 mg/kg with Cavia porcellus; 0.1 mg/kg in the data set on Gerbillinae [3]; 0.9 mg/kg in the data set with Gerbillinae [19]; 0.045 mg/kg in the data set on Gerbillinae [4]. In the data set on Gerbillinae [6], this compound registered an inhibition in vivo at 1 mg/kg of 100%.

Take `C[C@@H](O[C@@H]1CN(C(=O)NC(C)(C)C)C[C@H]1c1ccc(F)cc1)c1cc(C(F)(F)F)cc(C(F)(F)F)c1`: at Substance-P receptor [1], the IC50 worked out at 0.14 nM. Further, in the data set on Gerbillinae [5], at 6 mg/kg the inhibition in vivo was 6%. In the data set with Gerbillinae [6], testing at 1 mg/kg gave an inhibition in vivo of 28%.

`CNC(=O)N1C[C@@H](O[C@H](C)c2cc(C(F)(F)F)cc(C(F)(F)F)c2)[C@H](c2ccc(F)cc2)C1` displayed an IC50 at Substance-P receptor [1] of 0.11 nM. In the data set with Gerbillinae [23], this compound registered an inhibition in vivo at 2 mg/kg of 100%. The inhibition in vivo at 6 mg/kg in the data set with Gerbillinae [5] worked out at 77%. The values for the ED50 in the data set on Gerbillinae [3] and with Gerbillinae [4] were 1 mg/kg and 3 mg/kg, respectively.

Compound `C[C@@H](O[C@@H]1CN(C2=CC(=O)CC2)C[C@H]1c1ccccc1)c1cc(C(F)(F)F)cc(C(F)(F)F)c1` yielded an IC50 on Substance-P receptor [1] of 0.07 nM. The inhibition in vivo at 3 mg/kg in the data set on Gerbillinae [8] and in the data set on Gerbillinae [2] was 100% each time. Also, the ED50 was found to be 0.9 mg/kg in the data set on Gerbillinae [3] and 1.1 mg/kg in the data set with Gerbillinae [4].

Compound `C[C@@H](O[C@@H]1CN(C(=O)N2CCOCC2)C[C@H]1c1ccccc1)c1cc(C(F)(F)F)cc(C(F)(F)F)c1` showed an IC50 at Substance-P receptor [1] of 0.16 nM. This compound also had an inhibition in vivo at 1 mg/kg in the data set with Gerbillinae [6] of 40%.

`CCNC(=O)N1C[C@@H](O[C@H](C)c2cc(C(F)(F)F)cc(C(F)(F)F)c2)[C@H](c2ccc(F)cc2)C1` displayed an IC50 at Substance-P receptor [1] of 0.1 nM. In addition, the inhibition in vivo at 6 mg/kg with Gerbillinae [5] came out at 93%. Further, in the data set on Gerbillinae [4], the ED50 was 1 mg/kg. The compound further came in with an inhibition in vivo at 1 mg/kg in the data set with Gerbillinae [6] of 61%.

The IC50 is the point on the concentration scale where inhibition reaches its midpoint. The inhibition in vivo is the share of the control response that was lost under treatment. The inhibition is how much of the control response was suppressed. As usually defined, the Inhibition is the relative decrease from the control value, in per cent. Broadly, the clearance is the rate of elimination divided by the concentration. As a reminder, the bioavailability is the share of a dose that reaches the circulation, judged against a reference dose that is usually intravenous. As a reminder, the half-life is how long it takes for the measured level to halve. By Vd is commonly meant a proportionality between amount in the body and measured concentration, not a real space.
